From ChEMBL document CHEMBL1156564, “2-Phenoxy-indan-1-one derivatives as acetylcholinesterase inhibitors: a study on the importance of modifications at the side chain on the activity” (Bioorg Med Chem, 2008)
Active and inactive are the calls of the source. The rule behind the calls is not given here.

Key:
Rattus norvegicus = species: Rattus norvegicus; assay: Selectivity ratio of IC50 for BuchE in rat serum to IC50 for AchE in rat cortex; type: cell-free
Procedure, shortened: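 IC50 ratio from modified Ellman assays. BuChE from rat serum with butyrylthiocholine iodide. AChE from rat cortex homogenate, preincubated with isoOMPA (0.04 mmol/L) to block BuChE, with acetylthiocholine iodide. Each mixture held enzyme source, sodium phosphate buffer pH 7.4 and compound at different concentrations, incubated 37 °C for 15 min.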

Butyrylcholinesterase = Butyrylcholinesterase (Rattus norvegicus, UniProt Q9JKC1); assay: Inhibition of BuchE in rat serum by Ellman's method; type: cell-free
Procedure, shortened: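 Modified Ellman assay with rat serum as BuChE source. Mixture of butyrylthiocholine iodide, sodium phosphate buffer pH 7.4, serum and tested compound at different concentrations, incubated 37 °C for 15 min.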

Acetylcholinesterase = biological target: T1, Acetylcholinesterase (Rattus norvegicus, UniProt P37136); assay: Inhibition of AchE in rat cortex by Ellman's method
T1 sequence (P37136 whole entry): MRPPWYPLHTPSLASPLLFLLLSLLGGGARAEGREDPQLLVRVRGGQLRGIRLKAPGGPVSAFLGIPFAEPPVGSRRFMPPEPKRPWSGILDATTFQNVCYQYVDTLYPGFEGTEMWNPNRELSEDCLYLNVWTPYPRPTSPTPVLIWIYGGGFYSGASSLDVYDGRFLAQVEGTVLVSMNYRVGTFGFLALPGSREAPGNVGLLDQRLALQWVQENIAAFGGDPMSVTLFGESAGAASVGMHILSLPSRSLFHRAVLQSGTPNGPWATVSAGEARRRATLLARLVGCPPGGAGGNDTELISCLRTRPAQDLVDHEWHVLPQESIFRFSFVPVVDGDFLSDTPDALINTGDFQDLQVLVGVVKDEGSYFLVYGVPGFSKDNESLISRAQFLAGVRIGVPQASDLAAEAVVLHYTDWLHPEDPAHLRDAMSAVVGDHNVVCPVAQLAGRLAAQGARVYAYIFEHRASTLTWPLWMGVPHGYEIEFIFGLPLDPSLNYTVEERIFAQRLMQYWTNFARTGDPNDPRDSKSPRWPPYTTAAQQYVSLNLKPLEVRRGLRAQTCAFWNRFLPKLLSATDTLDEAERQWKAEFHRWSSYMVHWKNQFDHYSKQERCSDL

PC-12 [1] = assay: Neuroprotective activity in rat PC12 cells assessed as inhibition of H2O2-induced neurotoxicity at 0.1 uM after 2 hrs by MTT assay; type: functional, cell-based
Procedure, shortened: (§1)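 Undifferentiated PC12 cells were seeded at 5000 cells/well and cultured at 37 °C under 5% CO2. They were left to attach for 1 day before […] was added. 2 h later the cells were exposed to H2O2. Viability was read by MTT (0.25 mg/mL final, 4 h), with formazan dissolved in DMSO and OD read at 570 nm.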

PC-12 [2] = assay: Neuroprotective activity against rat PC12 cells assessed as inhibition of H2O2-induced neurotoxicity at 0.5 uM after 2 hrs by MTT assay; type: functional, cell-based; procedure, shortened: as §1

Butyrylcholinesterase, sequence (Q9JKC1 whole entry): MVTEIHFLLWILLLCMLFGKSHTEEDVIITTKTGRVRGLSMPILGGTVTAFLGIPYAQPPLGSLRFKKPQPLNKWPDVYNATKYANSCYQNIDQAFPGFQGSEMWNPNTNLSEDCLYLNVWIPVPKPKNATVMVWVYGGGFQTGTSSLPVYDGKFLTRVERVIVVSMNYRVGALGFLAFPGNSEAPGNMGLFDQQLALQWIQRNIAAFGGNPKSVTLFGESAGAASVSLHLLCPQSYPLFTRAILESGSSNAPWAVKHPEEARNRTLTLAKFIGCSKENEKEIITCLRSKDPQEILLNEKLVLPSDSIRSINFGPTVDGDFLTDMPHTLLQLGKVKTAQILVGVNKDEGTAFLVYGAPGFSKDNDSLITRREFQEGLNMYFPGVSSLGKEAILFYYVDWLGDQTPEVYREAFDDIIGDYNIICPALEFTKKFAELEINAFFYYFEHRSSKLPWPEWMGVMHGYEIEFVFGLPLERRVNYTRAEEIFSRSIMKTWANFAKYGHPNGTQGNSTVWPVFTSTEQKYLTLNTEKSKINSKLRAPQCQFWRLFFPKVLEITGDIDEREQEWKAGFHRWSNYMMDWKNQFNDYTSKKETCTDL

Row | SMILES | Ratio IC50 (Rattus norvegicus) | IC50 (Butyrylcholinesterase) [µM] | IC50 (Acetylcholinesterase) [µM] | Activity (PC-12 [1]) | Activity (PC-12 [2])
1 | CCN(CC)CCCCc1ccc(OC2Cc3cc(OC)c(OC)cc3C2=O)cc1 (stereo not given) | 6.77 | 3.26 | 0.481 | – | –
2 | COc1cc2c(cc1OC)C(=O)C(Oc1ccc(CCCN3CCCC3)cc1)C2 (stereo not given) | 11.2 | 2.34 | 0.209 | – | –
3 | COc1cc2c(cc1OC)C(=O)C(Oc1ccc(CCN3CCCCC3)cc1)C2 (stereo not given) | 102 | 5.11 | 0.0502 | – | –
4 | COc1cc2c(cc1OC)C(=O)C(Oc1ccc(C(=O)CCN3CCCC3)cc1)C2 (stereo not given) | 1450 | 6.04 | 0.00416 | – | –
5 | CCN(C)CC(=O)c1ccc(OC2Cc3cc(OC)c(OC)cc3C2=O)cc1 (stereo not given) | 18.6 | 0.588 | 0.0316 | – | –
6 | CCN(C)CCc1ccc(OC2Cc3cc(OC)c(OC)cc3C2=O)cc1 (stereo not given) | 427 | 22 | 0.0516 | – | –
7 | CCN(C)CCc1cccc(OC2Cc3cc(OC)c(OC)cc3C2=O)c1 (stereo not given) | 12.2 | 8.65 | 0.71 | – | –
8 | CCN(CC)CCC(=O)c1ccc(OC2Cc3cc(OC)c(OC)cc3C2=O)cc1 (stereo not given) | 1950 | 1.52 | 0.00078 | Active | Active
9 | COc1cc2c(cc1OC)C(=O)C(Oc1ccc(C(=O)CN3CCCC3)cc1)C2 (stereo not given) | 7.2 | 1.72 | 0.24 | – | –
10 | COc1cc2c(cc1OC)C(=O)C(Oc1cccc(CCN3CCCCC3)c1)C2 (stereo not given) | 4.52 | 7 | 1.55 | – | –
11 | CCN(CC)CC(=O)c1ccc(OC2Cc3cc(OC)c(OC)cc3C2=O)cc1 (stereo not given) | 8.7 | 2.43 | 0.28 | – | –
12 | COc1cc2c(cc1OC)C(=O)C(CC1CCN(Cc3ccccc3)CC1)C2 (stereo not given) | – | – | – | Active | Active
13 | CCN(C)CCC(=O)c1ccc(OC2Cc3cc(OC)c(OC)cc3C2=O)cc1 (stereo not given) | 2440 | 4.51 | 0.00185 | – | –
14 | COc1cc2c(cc1OC)C(=O)C(Oc1ccc(CCN3CCCC3)cc1)C2 (stereo not given) | 816 | 30.4 | 0.0373 | – | –
15 | CCN(C)CCCC(=O)c1ccc(OC2Cc3cc(OC)c(OC)cc3C2=O)cc1 (stereo not given) | 715 | 26.9 | 0.0376 | – | –
16 | COc1cc2c(cc1OC)C(=O)C(Oc1ccc(C(=O)CN3CCCCC3)cc1)C2 (stereo not given) | 4.57 | 1.66 | 0.364 | – | –
17 | COc1cc2c(cc1OC)C(=O)C(Oc1ccc(C(=O)CCCN3CCCCC3)cc1)C2 (stereo not given) | 17 | 8.97 | 0.529 | – | –
18 | COc1cc2c(cc1OC)C(=O)C(Oc1ccc(CCCCN3CCCC3)cc1)C2 (stereo not given) | 7.76 | 3.22 | 0.415 | – | –
19 | COc1cc2c(cc1OC)C(=O)C(Oc1ccc(C(=O)CCCN3CCCC3)cc1)C2 (stereo not given) | 47.2 | 2.93 | 0.062 | – | –
20 | COc1cc2c(cc1OC)C(=O)C(Oc1cccc(C(=O)CCN3CCCC3)c1)C2 (stereo not given) | 13.3 | 11.1 | 0.832 | – | –
21 | CCN(CC)CCc1ccc(OC2Cc3cc(OC)c(OC)cc3C2=O)cc1 (stereo not given) | 394 | 16.6 | 0.0421 | – | –
22 | CCN(CC)CCCC(=O)c1ccc(OC2Cc3cc(OC)c(OC)cc3C2=O)cc1 (stereo not given) | 927 | 37.7 | 0.0406 | – | –
23 | COc1cc2c(cc1OC)C(=O)C(Oc1ccc(CCCN3CCCCC3)cc1)C2 (stereo not given) | 4.36 | 2.79 | 0.64 | – | –
24 | CCN(CC)CCC(=O)c1cccc(OC2Cc3cc(OC)c(OC)cc3C2=O)c1 (stereo not given) | 0.64 | 1.52 | 2.37 | – | –
25 | CCN(CC)CCc1cccc(OC2Cc3cc(OC)c(OC)cc3C2=O)c1 (stereo not given) | 5.31 | 11.1 | 2.09 | – | –
26 | COc1cc2c(cc1OC)C(=O)C(Oc1cccc(CCN3CCCC3)c1)C2 (stereo not given) | 8.69 | 15.4 | 1.77 | – | –
27 | COc1cc2c(cc1OC)C(=O)C(Oc1ccc(C(=O)CCN3CCCCC3)cc1)C2 (stereo not given) | 187 | 3.24 | 0.0173 | – | –
28 | CCN(CC)CCCc1ccc(OC2Cc3cc(OC)c(OC)cc3C2=O)cc1 (stereo not given) | 14.4 | 3.99 | 0.277 | – | –
